CHOP inhibitor – inhibitors of CHOP induction in ER stress response | CHO-K1 CHOP-promoter luciferase, tunicamycin-induced, 15-18 h | inhibition, % at 10 µM | 220,000 tested, 3.8% active | AID 2732;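 active means compounds that reduced the stress-induced luciferase reporter signal by more than about 70% of percent inhibition, limit read from the data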;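 further: 0% = tunicamycin plus vehicle and 100% = wells without tunicamycin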
M18AAP inhibitor – blocks P. falciparum M18 aspartyl aminopeptidase; AID 1822; 290,000 tested, 1.2% active; inhibition, % at 7.35 µM; recombinant PfM18AAP, H-Glu-NHMec fluorogenic cleavage;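 active means inhibition above the campaign mean inhibition over all tested compounds plus 3 SD, cut at about 28% in these data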;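 further: 0% = plate median of test compound wells and 100% = 2 mM ZnCl2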
p97 ATPase inh – inhibitors of human p97 ATPase; recombinant p97 ATPase, Kinase-Glo ATP luminescence, 3 h; inhibition, % at 8 µM; 220,000 tested, 0.42% active; AID 1481; in the data active means inhibition above about 15%;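 further: 0% = DMSO vehicle and 100% = wells lacking enzyme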
Target sequence (P55072 whole entry, looked up): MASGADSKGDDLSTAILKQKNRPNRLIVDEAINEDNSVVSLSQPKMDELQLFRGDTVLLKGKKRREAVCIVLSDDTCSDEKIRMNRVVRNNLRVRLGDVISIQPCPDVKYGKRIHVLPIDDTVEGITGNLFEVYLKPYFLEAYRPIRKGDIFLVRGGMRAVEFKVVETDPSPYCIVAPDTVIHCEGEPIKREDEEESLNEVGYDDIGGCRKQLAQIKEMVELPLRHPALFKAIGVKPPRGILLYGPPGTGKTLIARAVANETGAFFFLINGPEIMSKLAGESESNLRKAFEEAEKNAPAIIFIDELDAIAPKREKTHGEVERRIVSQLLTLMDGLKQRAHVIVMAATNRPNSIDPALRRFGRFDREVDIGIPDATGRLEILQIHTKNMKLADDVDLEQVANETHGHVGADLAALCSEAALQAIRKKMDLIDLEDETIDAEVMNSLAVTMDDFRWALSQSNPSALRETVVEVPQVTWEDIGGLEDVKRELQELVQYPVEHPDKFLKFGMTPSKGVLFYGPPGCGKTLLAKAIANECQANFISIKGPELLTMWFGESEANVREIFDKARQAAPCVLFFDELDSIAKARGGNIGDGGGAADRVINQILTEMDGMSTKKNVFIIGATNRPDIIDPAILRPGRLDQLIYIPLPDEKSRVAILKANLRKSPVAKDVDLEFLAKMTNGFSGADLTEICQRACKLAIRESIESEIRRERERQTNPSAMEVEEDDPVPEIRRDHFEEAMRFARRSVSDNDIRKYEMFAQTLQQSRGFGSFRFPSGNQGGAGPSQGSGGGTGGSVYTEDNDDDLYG
HCV NS3 hel inh – inhibitors of Hepatitis C virus NS3 helicase. inhibition, % at 10.9 µM. NS3 helicase DNA unwinding, Cy5 molecular beacon fluorescence. AID 1800. 290,000 tested, 0.56% active;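 active means inhibition above the mean of all tested compounds plus 3 SD, set per campaign, cut at about 35% in these data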;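 further: 0% = DMSO wells and 100% = thioflavine S control wells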
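Assay system: hepatitis C virus NS3 helicase domain fragment enzyme. Also added: annealed dual-labelled DNA beacon duplex, ATP-started. Timing: 1 h reaction at 25 °C, ATP-initiated. Technique: Cy5 fluorescence at 0 and 60 min, beacon hairpin quenching. Evaluation: % inhibition of unwinding. Replication: one well per compound.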
CHOP UPR activ – activators of apoptotic arm of unfolded protein response (CHOP). CHO-CHOP luciferase reporter, UPR activation, luminescence; percent of tunicamycin response over DMSO baseline. activation, % at 10 µM. 330,000 tested, 0.34% active. AID 449763;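 active means at 10 µM dose, activation of 40% or more, normalized to positive control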;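 further: 100% = tunicamycin at 10 µg/mL and 0% = DMSO alone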
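Material: CHO-CHOP cells, stable luciferase reporter of PERK-eIF2a-CHOP signalling; quantity: 500 reporter cells seeded per well; buffer or medium: F12 medium containing 10% fetal bovine serum; compound: one dose, 10 µM in 0.5% DMSO; incubation: 6 h compound treatment, 37 °C; measured by: Steady-Glo luciferase luminescence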
XBP1 UPR activ – adaptive UPR (XBP1) activation. CHO-XBP1 luciferase reporter, IRE1-XBP1 UPR activation, luminescence; percent of tunicamycin response, DMSO as zero. activation, % at 20 µM. 330,000 tested, 0.33% active;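 active means versus positive control, 20 µM dose yields 30% or more activation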;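 further: 100% = tunicamycin at 10 µg/mL and 0% = DMSO only wells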
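Material: IRE1-XBP1 luciferase reporter CHO line / Quantity: one thousand reporter cells per well / Buffer or medium: F12 with 10% serum / Compound: 20 µM single concentration, DMSO 1% / Times: 6 h treatment, 37 °C / Detection: Steady-Glo luciferase glow luminescence, 10 min after reagent addition / Benchmarks: tunicamycin high, DMSO low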
* marks the source's active call; other numbers are inactive results. In the library only some 4.5% were active in any assay of this set; here they are far more common.

Results for O=C(Cn1cc(C(F)(F)F)ccc1=O)NCC1CCCO1 (stereo unspecified) ?
CHOP UPR activ: 0.7; XBP1 UPR activ: -0.9

What do the screens show for `C=CCSC1=NC(=O)/C(=C/c2cccs2)S1`?
CHOP inhibitor: 80.8*; M18AAP inhibitor: -3.0; p97 ATPase inh: -0.3; HCV NS3 hel inh: -1.9

How did COc1ccc(Cc2nnc(SCC(=O)Nc3ccc(N4CCOCC4)cc3)o2)cc1 do in these assays?
M18AAP inhibitor: -2.9; HCV NS3 hel inh: -3.0; CHOP UPR activ: 1.4; XBP1 UPR activ: -2.5

Results for CCN1CCN(c2ccc(Cl)cc2NC(=O)c2ccc(-n3nc(C)cc3C)cc2)CC1 ?
CHOP UPR activ: 4.4; XBP1 UPR activ: 0.1

How did O=C(CNC(=O)c1ccco1)OCc1cccc(Cl)c1 do in these assays?
CHOP inhibitor: 74.5*; M18AAP inhibitor: 6.2; p97 ATPase inh: -1.1; HCV NS3 hel inh: 5.0; CHOP UPR activ: -1.7; XBP1 UPR activ: -0.6

What do the screens show for `O=[N+]([O-])c1cccc(-c2nnc(-c3ccccc3)o2)c1`?
CHOP inhibitor: 80.1*; M18AAP inhibitor: 0.2; p97 ATPase inh: 5.8; HCV NS3 hel inh: 0.8; CHOP UPR activ: 3.9; XBP1 UPR activ: 0.9

What do the screens show for `Cc1ccc(N(CCC#N)C(=O)CSc2nnc3ccccn23)cc1`?
CHOP UPR activ: -1.4; XBP1 UPR activ: -1.3

How did CCOC(=O)n1c(=O)n(Cc2ccccc2)c2ccccc21 do in these assays?
CHOP inhibitor: 47.6; M18AAP inhibitor: 0.0; p97 ATPase inh: -1.1; HCV NS3 hel inh: 4.1; CHOP UPR activ: 1.6; XBP1 UPR activ: -3.3

What do the screens show for `O=C1C(Cl)=C(Nc2ccc3cn[nH]c3c2)C(=O)c2ccccc21`?
CHOP inhibitor: 106.6*; M18AAP inhibitor: 47.5*; p97 ATPase inh: 11.9; HCV NS3 hel inh: 15.4

How did CC(=O)Nc1ccc(S(=O)(=O)NCc2ccc3c(c2)cc(C)n3C)cc1 do in these assays?
CHOP inhibitor: 9.9; M18AAP inhibitor: 10.8; p97 ATPase inh: 17.4*; HCV NS3 hel inh: -16.7; CHOP UPR activ: 0.3; XBP1 UPR activ: -2.4

Results for COC(=O)c1c(NC(=O)CN2CCC3(O)CCCCC3C2c2ccc(OC)cc2OC)sc(C)c1C (stereo unspecified) ?
CHOP inhibitor: 23.5; M18AAP inhibitor: 44.1*; p97 ATPase inh: 3.5; HCV NS3 hel inh: 33.8; CHOP UPR activ: 0.9; XBP1 UPR activ: -1.2

Results for CC(C)O/C(=N\S(=O)(=O)c1ccc(Cl)cc1)c1ccccc1 ?
CHOP inhibitor: 66.9; M18AAP inhibitor: -1.0; p97 ATPase inh: 8.0; HCV NS3 hel inh: 0.2; CHOP UPR activ: -2.2; XBP1 UPR activ: -0.9

Results for CCCCCc1cc(=O)oc2c(C(CCN3CCCCC3)c3ccc4c(c3)OCO4)c(OC)cc(OC)c12 (stereo unspecified) ?
CHOP inhibitor: 87.5*; CHOP UPR activ: 7.8; XBP1 UPR activ: 3.4

How did Cc1cc(Nc2ccccc2)nn1C(=O)c1ccc(Cl)cc1 do in these assays?
CHOP inhibitor: 77.1*; M18AAP inhibitor: 1.2; p97 ATPase inh: -2.6; HCV NS3 hel inh: 1.0; CHOP UPR activ: 3.8; XBP1 UPR activ: -0.9

Results for CC(C(=O)N(C)C1CCS(=O)(=O)C1)N1C(=O)/C(=C/c2ccc(F)cc2)SC1=S (stereo unspecified) ?
M18AAP inhibitor: 13.8; HCV NS3 hel inh: 10.4; CHOP UPR activ: -0.1; XBP1 UPR activ: -2.6

How did CC(CCN1CCN=C1Nc1ccccc1)c1ccccc1 (stereo unspecified) do in these assays?
M18AAP inhibitor: -2.8; HCV NS3 hel inh: 3.5; CHOP UPR activ: -0.6; XBP1 UPR activ: -0.7

What do the screens show for `O=C(CCl)N(c1ccccc1)c1ccccc1`?
CHOP inhibitor: -35.6; M18AAP inhibitor: 10.0; p97 ATPase inh: 1.6; HCV NS3 hel inh: 4.0

How did C/C(=N\N=C(/N)SC1CC(=O)N(c2ccccc2)C1=O)c1cccs1 (stereo unspecified) do in these assays?
CHOP inhibitor: 45.5; M18AAP inhibitor: -0.8; p97 ATPase inh: 2.0; HCV NS3 hel inh: -13.5; CHOP UPR activ: 0.3; XBP1 UPR activ: -2.1

What do the screens show for `c1ccc(CNc2ncnc3scc(-c4cccs4)c23)nc1`?
CHOP inhibitor: 71.8*; M18AAP inhibitor: 0.0; p97 ATPase inh: 2.4; HCV NS3 hel inh: -8.8; CHOP UPR activ: -1.5; XBP1 UPR activ: 1.6

Results for O=c1c(-c2ccc(O)cc2)coc2cc(O)cc(O)c12 ?
CHOP inhibitor: -14.0; CHOP UPR activ: 1.3; XBP1 UPR activ: 3.4

Results for Cn1nc(-c2ccc(Cl)cc2)c2cc(C(=O)N3CCN(c4ccccn4)CC3)sc21 ?
CHOP inhibitor: 89.9*; M18AAP inhibitor: 4.2; p97 ATPase inh: -5.7; HCV NS3 hel inh: 28.9; CHOP UPR activ: 3.7; XBP1 UPR activ: 4.5

What do the screens show for `CCc1ccc(-c2cc3c(=O)n(CC(=O)NCCN4CCCCC4C)nc(C)n3n2)cc1` (stereo unspecified)?
M18AAP inhibitor: 1.9; HCV NS3 hel inh: -32.3; CHOP UPR activ: 1.9; XBP1 UPR activ: -0.4

What do the screens show for `Cc1ccc(C(=O)N/C(N)=N/c2nc3ccccc3o2)cc1`?
CHOP inhibitor: 38.2; M18AAP inhibitor: 1.3; p97 ATPase inh: -2.8; HCV NS3 hel inh: 4.9; CHOP UPR activ: 2.5; XBP1 UPR activ: 3.9

Results for COc1cc(C2CC(=O)c3c(ccc4ccccc34)N2)ccc1O (stereo unspecified) ?
CHOP inhibitor: 21.2; M18AAP inhibitor: -0.3; p97 ATPase inh: -3.3; HCV NS3 hel inh: 1.7; CHOP UPR activ: -1.6; XBP1 UPR activ: 0.0

Results for CC(=O)N1c2ccccc2C2(O)N=C(C)SC12 (stereo unspecified) ?
CHOP inhibitor: 104.8*; M18AAP inhibitor: 41.9*; p97 ATPase inh: 6.3; HCV NS3 hel inh: 2.7; CHOP UPR activ: -0.9; XBP1 UPR activ: -0.1

How did O=C(O)c1ccccc1C(=O)NNc1cccc(Cl)n1 do in these assays?
CHOP inhibitor: -6.0; M18AAP inhibitor: 45.0*; p97 ATPase inh: 0.8; HCV NS3 hel inh: -14.2; CHOP UPR activ: 1.3; XBP1 UPR activ: 1.4

What do the screens show for `Cc1cc(C)n2ncc(S(=O)(=O)c3ccccc3)c2n1`?
CHOP inhibitor: -11.8; M18AAP inhibitor: -4.3; p97 ATPase inh: -3.7; HCV NS3 hel inh: -16.8; CHOP UPR activ: 2.7; XBP1 UPR activ: 1.3

Results for COc1cccc(NCc2cc(=O)oc3cc(-c4ccccc4)c(O)cc23)c1 ?
CHOP inhibitor: 82.0*; M18AAP inhibitor: 1.1; p97 ATPase inh: 3.3; HCV NS3 hel inh: 3.3; CHOP UPR activ: 3.0; XBP1 UPR activ: -0.1

How did COc1cc(/C=C2\SC(=S)N(CCC(=O)Nc3ccc(O)cc3)C2=O)cc(OC)c1OC do in these assays?
M18AAP inhibitor: 9.5; HCV NS3 hel inh: -0.3; CHOP UPR activ: 0.9; XBP1 UPR activ: -7.0

Bioassay records from PubChem.
